From ChEMBL document CHEMBL1145129, “Design, synthesis, and anticancer properties of 4,4'-dihydroxybenzophenone-2,4-dinitrophenylhydrazone and analogues” (J Med Chem, 2003)
In brackets after ≈: the same amount, converted by molar mass.

Experiments:
Melanoma tumor cell line [1] = assay: In vitro cytotoxicity against Human melanoma tumor cells.; assay type: functional, cell-based
In short: (§1)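 Fresh surgical human tumor specimens minced to ≤0.1 mm fragments in RPMI-1640 with 10% FBS, streptomycin and penicillin (10⁶–10⁸ cells/mL), explanted into slide flasks. Exposed 24 h at 37 °C, 5% CO₂, to test agent 0.1–20 μg/mL (≥5 doses over 3 logs), in duplicate. Washed, recultured 7–14 days, fixed, HPF cell counts vs control; IC50 (SD) from percent growth.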

Homo sapiens [2] = organism: Homo sapiens; assay: In vitro cytotoxicity against Human lung tumor cells.; assay type: functional; in short: as §1
[3] = tested on: breast cancer cells (Homo sapiens); assay: In vitro cytotoxicity in Human breast tumor cells
Homo sapiens [4] = organism: Homo sapiens; assay: In vitro cytotoxicity in Human ovary tumor cells; assay type: functional; details: Female gonad; in short: as §1
Homo sapiens [5] = organism: Homo sapiens; assay: In vitro cytotoxicity against Human lung tumor cells; Not available.; assay type: functional; in short: as §1
[6] = In vitro cytotoxicity in Human breast tumor cells; assay type: functional, cell-based; in short: as §1
Colon carcinoma cell = assay: In vitro cytotoxicity was tested in human colon tumor cells; assay type: functional, cell-based; in short: as §1
Melanoma tumor cell line [7] = assay: In vitro cytotoxicity against Human melanoma tumor cells; Not available.; assay type: functional, cell-based; in short: as §1
[8] = In vitro cytotoxicity in FDCP-1 cell line; details: Mus musculus, FDC-P1
MDA-MB-435 = assay: In vitro cytotoxicity in MDA-MB-435 cell line; assay type: functional, cell-based; details: Homo sapiens
In short: (§2)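 Established tumor lines kept in RPMI-1640 with 10% fetal calf serum and penicillin/streptomycin at 36 °C, 10% CO₂. Seeded 2000–3000 cells/well; hydrazone-containing medium added after 18 h, then 36 h further culture. Viable cells read by MTT absorbance at 570 nm; cytostasis (%) = (1 − A_treated/A_control) × 100.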

[9] = In vitro cytotoxicity in K 1735 M2 cell line; assay type: functional
[10] = In vitro cytotoxicity in SN 12 PM6 cell line; assay type: functional, cell-based; details: Homo sapiens; in short: as §2
[11] = In vitro cytotoxicity in KM 12L4 cell line; assay type: functional, cell-based; details: Homo sapiens; in short: as §2
[12] = In vitro cytotoxicity in B 16 F10 cell line; details: Mus musculus, B16-F10

SMILES | IC50 (Melanoma tumor cell line [1]) [µg/mL] | IC50 [3] [µg/mL] | IC50 (Homo sapiens [4]) [µg/mL] | IC50 (Homo sapiens [5]) | IC50 [6] [µg/mL] | IC50 (Colon carcinoma cell) [µg/mL] | IC50 (Melanoma tumor cell line [7]) | other results
O=[N+]([O-])c1ccc(NN=C(c2ccccc2)c2ccccc2)c([N+](=O)[O-])c1 | > 10 | > 5 | > 10 | – | – | – | – | IC50 (Homo sapiens [2]): > 5 µg/mL
CC(=O)Nc1ccc(C(=NNc2ccc([N+](=O)[O-])cc2[N+](=O)[O-])c2ccc(NC(C)=O)cc2)cc1 | > 10 | – | > 10 | Not Active | > 10 | > 10 | – | –
O=[N+]([O-])c1ccc(N(Cc2ccccc2)N=c2c3ccccc3oc3ccccc23)c([N+](=O)[O-])c1 | > 10 | – | > 10 | Not Active | > 10 | – | – | –
CCN(CC)c1ccc(C(=NNc2ccc([N+](=O)[O-])cc2[N+](=O)[O-])c2ccc(N(CC)CC)cc2)cc1 | 5 (≈ 9.91 µM) | – | – | Not Active | > 7 | > 10 | – | –
O=[N+]([O-])c1ccc(N/N=C(\c2ccccc2)c2ccc(O)cc2)c([N+](=O)[O-])c1 | > 10 | 5 (≈ 13.2 µM) | 0.3 (≈ 0.793 µM) | Not Active | – | 0.5 (≈ 1.32 µM) | – | –
O=[N+]([O-])c1ccc(N/N=C2\c3ccccc3-c3cccc(O)c32)c([N+](=O)[O-])c1 | – | – | – | Not Active | 7.5 (≈ 19.9 µM) | > 5 | Not Active | –
O=[N+]([O-])c1ccc(/N=N/c2c3ccccc3c3c4c(cccc24)NN3)c([N+](=O)[O-])c1 | – | – | > 5 | Not Active | > 5 | > 5 | Not Active | –
O=[N+]([O-])c1ccc(NN=C2c3cc(O)ccc3-c3ccc(O)cc32)c([N+](=O)[O-])c1 | 4.1 (≈ 10.5 µM) | – | 0.08 (≈ 0.204 µM) | – | 0.05 (≈ 0.127 µM) | 0.06 (≈ 0.153 µM) | – | IC50 (Homo sapiens [2]): > 10 µg/mL
Cc1ccc(NN=C(c2ccc(O)cc2)c2ccc(O)cc2)c(C)c1 | – | 10 (≈ 30.1 µM) | – | Not Active | – | – | Not Active | –
COc1ccc2c(=NNc3ccc([N+](=O)[O-])cc3[N+](=O)[O-])c3ccc(OC)cc3oc2c1 | – | – | – | Not Active | > 5 | – | Not Active | IC50 [8]: 0.95 µg/mL (≈ 2.18 µM); IC50 (MDA-MB-435): 0.41 µg/mL (≈ 0.94 µM); IC50 [9]: 0.64 µg/mL (≈ 1.47 µM); IC50 [10]: 0.62 µg/mL (≈ 1.42 µM); IC50 [11]: 1.57 µg/mL (≈ 3.6 µM); IC50 [12]: 0.44 µg/mL (≈ 1.01 µM)
Nc1ccc(/C(=N/Nc2ccc([N+](=O)[O-])cc2[N+](=O)[O-])c2ccccc2N)cc1 | 6 (≈ 15.3 µM) | – | 2 (≈ 5.1 µM) | Not Active | 0.7 (≈ 1.78 µM) | 8 (≈ 20.4 µM) | – | –
O=[N+]([O-])c1ccc(/N=N/c2c3ccccc3c(O)c3c(O)c(O)ccc23)c([N+](=O)[O-])c1 | > 5 | – | > 10 | – | 0.007 (≈ 0.0167 µM) | 0.25 (≈ 0.595 µM) | – | IC50 (Homo sapiens [2]): > 10 µg/mL
O=[N+]([O-])c1ccc(/N=N/c2c3ccccc3c(O)c3c(O)c4ccccc4cc23)c([N+](=O)[O-])c1 | – | – | – | – | 0.3 (≈ 0.66 µM) | – | Not Active | IC50 (Homo sapiens [2]): 0.1 µg/mL (≈ 0.22 µM)
O=[N+]([O-])c1ccc(N/N=C(\c2ccccc2)c2ccc(O)cc2O)c([N+](=O)[O-])c1 | – | 0.5 (≈ 1.27 µM) | – | Not Active | – | – | Not Active | –
O=[N+]([O-])c1ccc(NN=C(c2ccc(O)cc2O)c2ccc(O)cc2O)c([N+](=O)[O-])c1 | – | > 10 | 0.03 (≈ 0.0704 µM) | – | – | > 5 | Not Active | IC50 (Homo sapiens [2]): > 5 µg/mL
COc1ccc(C(=NNc2ccc([N+](=O)[O-])cc2[N+](=O)[O-])c2ccc(OC)cc2O)c(O)c1 | – | 1.5 (≈ 3.3 µM) | > 5 | Not Active | – | 4.5 (≈ 9.9 µM) | Not Active | –
Nc1ccc2c(NNc3ccc([N+](=O)[O-])cc3[N+](=O)[O-])c3cc(N)ccc3c(/N=N/c3ccc([N+](=O)[O-])cc3[N+](=O)[O-])c2c1 | – | – | > 5 | Not Active | > 5 | > 5 | Not Active | –
